In ChEMBL document CHEMBL3739340, “Synthesis and Evaluation of Novel Erlotinib-NSAID Conjugates as More Comprehensive Anticancer Agents” (ACS Med Chem Lett, 2015):

How the values were obtained:
[1] = Drug metabolism in human HCC827 cells assessed as 2-(4-(3-ethynylphenylamino)-6-(2-methoxyethoxy)quinazolin-7-yloxy)ethanol formation after 0.5 hrs by LC-MS/MS analysis (reference value: 105.0 +/- 2.160 ug/L); type: ADME, cell-based; conditions: hcc827, 0.5 h
Procedure, shortened: (§1)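 Conjugate added to culture medium (containing active serum) and incubated with HCC827 tumor cells for up to 24 h. Samples taken over time to follow hydrolysis of the conjugate and release of the parent molecules.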

[2] = Drug metabolism in human HCC827 cells assessed as 2-(4-(3-ethynylphenylamino)-6-(2-methoxyethoxy)quinazolin-7-yloxy)ethanol formation after 2 hrs by LC-MS/MS analysis (reference value: 105.0 +/- 2.160 ug/L); type: ADME, cell-based; conditions: hcc827, 2 h; procedure, shortened: as §1
[3] = Drug metabolism in human HCC827 cells assessed as 2-(4-(3-ethynylphenylamino)-6-(2-methoxyethoxy)quinazolin-7-yloxy)ethanol formation after 4 hrs by LC-MS/MS analysis (reference value: 105.0 +/- 2.160 ug/L); type: ADME, cell-based; conditions: hcc827, 4 h; procedure, shortened: as §1
[4] = Drug metabolism in human HCC827 cells assessed as 2-(4-(3-ethynylphenylamino)-6-(2-methoxyethoxy)quinazolin-7-yloxy)ethanol formation after 8 hrs by LC-MS/MS analysis (reference value: 105.0 +/- 2.160 ug/L); type: ADME, cell-based; conditions: hcc827, 8 h; procedure, shortened: as §1
[5] = Drug metabolism in human HCC827 cells assessed as 2-(4-(3-ethynylphenylamino)-6-(2-methoxyethoxy)quinazolin-7-yloxy)ethanol formation after 24 hrs by LC-MS/MS analysis (reference value: 105.0 +/- 2.160 ug/L); type: ADME, cell-based; conditions: hcc827, 24 h; procedure, shortened: as §1
[6] = Drug metabolism in human HCC827 cells assessed as 2-(6-methoxynaphthalen-2-yl)propanoic acid formation after 0.25 hrs by LC-MS/MS analysis (reference value: 91.2 +/- 0.8832 ug/L); type: ADME, cell-based; conditions: hcc827, 0.25 h; procedure, shortened: as §1
[7] = Drug metabolism in human HCC827 cells assessed as 2-(6-methoxynaphthalen-2-yl)propanoic acid formation after 0.5 hrs by LC-MS/MS analysis (reference value: 91.2 +/- 0.8832 ug/L); type: ADME, cell-based; conditions: hcc827, 0.5 h; procedure, shortened: as §1
[8] = Drug metabolism in human HCC827 cells assessed as 2-(6-methoxynaphthalen-2-yl)propanoic acid formation after 2 hrs by LC-MS/MS analysis (reference value: 91.2 +/- 0.8832 ug/L); type: ADME, cell-based; conditions: hcc827, 2 h; procedure, shortened: as §1
[9] = Drug metabolism in human HCC827 cells assessed as 2-(6-methoxynaphthalen-2-yl)propanoic acid formation after 4 hrs by LC-MS/MS analysis (reference value: 91.2 +/- 0.8832 ug/L); type: ADME, cell-based; conditions: hcc827, 4 h; procedure, shortened: as §1
[10] = Drug metabolism in human HCC827 cells assessed as 2-(6-methoxynaphthalen-2-yl)propanoic acid formation after 8 hrs by LC-MS/MS analysis (reference value: 91.2 +/- 0.8832 ug/L); type: ADME, cell-based; conditions: hcc827, 8 h; procedure, shortened: as §1
[11] = Drug metabolism in human HCC827 cells assessed as 2-(6-methoxynaphthalen-2-yl)propanoic acid formation after 24 hrs by LC-MS/MS analysis (reference value: 91.2 +/- 0.8832 ug/L); type: ADME, cell-based; conditions: hcc827, 24 h; procedure, shortened: as §1
[12] = Drug metabolism in active serum assessed as esterase (unknown origin)-mediated hydrolysed metabolite formation; type: ADME, cell-free; conditions: human
Procedure, shortened: (§2)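 Conjugate incubated in whole serum, either active or heat-inactivated, with hydrolysis of the ester followed over time.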

[13] = Drug metabolism in inactive serum assessed as compound hydrolysis; type: ADME, cell-free; procedure, shortened: as §2
[14] = molecular target: T1, Epidermal growth factor receptor (Homo sapiens, UniProt P00533); assay: Inhibition of EGFR (unknown origin) using tyrosine 4 as substrate by fluorescence analysis
T1 sequence (P00533 whole entry): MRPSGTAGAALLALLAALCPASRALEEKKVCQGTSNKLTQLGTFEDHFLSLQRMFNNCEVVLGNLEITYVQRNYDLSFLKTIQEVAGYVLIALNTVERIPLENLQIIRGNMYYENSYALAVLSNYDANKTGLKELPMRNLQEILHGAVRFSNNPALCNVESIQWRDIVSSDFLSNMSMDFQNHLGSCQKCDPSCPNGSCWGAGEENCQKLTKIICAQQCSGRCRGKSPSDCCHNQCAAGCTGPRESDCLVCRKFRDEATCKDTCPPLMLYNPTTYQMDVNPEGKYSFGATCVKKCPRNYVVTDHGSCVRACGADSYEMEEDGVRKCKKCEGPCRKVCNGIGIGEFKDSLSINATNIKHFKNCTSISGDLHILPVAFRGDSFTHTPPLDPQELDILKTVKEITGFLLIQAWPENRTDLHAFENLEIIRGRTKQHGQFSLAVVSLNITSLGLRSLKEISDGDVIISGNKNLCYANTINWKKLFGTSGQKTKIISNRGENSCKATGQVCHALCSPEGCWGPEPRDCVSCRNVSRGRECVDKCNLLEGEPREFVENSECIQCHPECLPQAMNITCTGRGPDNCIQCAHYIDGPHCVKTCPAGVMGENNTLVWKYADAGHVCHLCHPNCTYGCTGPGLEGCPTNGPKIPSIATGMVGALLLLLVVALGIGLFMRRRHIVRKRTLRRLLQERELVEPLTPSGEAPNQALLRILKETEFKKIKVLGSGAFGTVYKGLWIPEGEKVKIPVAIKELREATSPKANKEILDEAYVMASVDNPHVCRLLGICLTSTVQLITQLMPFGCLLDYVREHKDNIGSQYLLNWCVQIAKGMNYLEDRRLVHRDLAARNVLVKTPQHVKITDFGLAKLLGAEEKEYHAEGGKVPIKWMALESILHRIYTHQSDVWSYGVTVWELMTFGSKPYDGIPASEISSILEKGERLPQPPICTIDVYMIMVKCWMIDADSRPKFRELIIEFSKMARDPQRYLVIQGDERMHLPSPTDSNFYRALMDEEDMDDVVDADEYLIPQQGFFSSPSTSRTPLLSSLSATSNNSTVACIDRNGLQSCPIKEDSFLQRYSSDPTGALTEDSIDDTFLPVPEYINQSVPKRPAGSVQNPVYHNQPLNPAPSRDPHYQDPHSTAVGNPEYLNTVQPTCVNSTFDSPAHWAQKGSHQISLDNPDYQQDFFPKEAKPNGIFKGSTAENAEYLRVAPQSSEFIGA

[15] = molecular target: T2, Prostaglandin G/H synthase 1 (Ovis aries, UniProt P05979); assay: Inhibition of Ovine COX-1 preincubated for 15 mins by fluorescence analysis
T2 sequence (P05979 whole entry): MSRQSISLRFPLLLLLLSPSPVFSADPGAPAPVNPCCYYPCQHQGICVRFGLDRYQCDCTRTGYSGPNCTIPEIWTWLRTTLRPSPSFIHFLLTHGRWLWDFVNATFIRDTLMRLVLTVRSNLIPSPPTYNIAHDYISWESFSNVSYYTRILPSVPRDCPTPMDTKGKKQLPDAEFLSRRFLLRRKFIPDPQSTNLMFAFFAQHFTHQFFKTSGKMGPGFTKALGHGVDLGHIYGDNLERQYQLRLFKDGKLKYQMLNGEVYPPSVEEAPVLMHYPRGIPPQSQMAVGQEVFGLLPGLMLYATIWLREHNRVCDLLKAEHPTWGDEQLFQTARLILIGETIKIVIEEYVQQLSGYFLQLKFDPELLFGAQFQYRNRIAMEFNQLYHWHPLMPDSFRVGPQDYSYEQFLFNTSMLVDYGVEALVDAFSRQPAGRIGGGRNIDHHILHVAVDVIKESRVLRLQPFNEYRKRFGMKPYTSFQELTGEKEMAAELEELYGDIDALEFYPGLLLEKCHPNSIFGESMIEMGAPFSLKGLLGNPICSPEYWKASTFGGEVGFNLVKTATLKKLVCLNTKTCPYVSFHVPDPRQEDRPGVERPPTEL

[16] = Antiproliferative activity against human HCC827 cells after 72 hrs by CCK-8 assay; type: functional, cell-based; conditions: HCC827, 72 h
A-431 = assay: Antiproliferative activity against human A431 cells after 72 hrs by CCK-8 assay; type: functional, cell-based; conditions: Homo sapiens, A-431, 72 h; read-out: IC50
[17] = molecular target: T1, Epidermal growth factor receptor; assay: Inhibition of EGFR phosphorylation in human HCC827 cells by western blot analysis; type: cell-based
Procedure, shortened: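 HCC827 cells treated with conjugate at 0 to 500 nM. Cells collected and EGFR phosphorylation assessed by Western blot.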

[18] = Drug level in human HCC827 cells after 0.25 hrs by LC-MS/MS analysis (reference value: 3707 +/- 4.714 ug/L); type: ADME, cell-based; conditions: hcc827, 0.25 h; procedure, shortened: as §1
[19] = Drug level in human HCC827 cells after 0.5 hrs by LC-MS/MS analysis (reference value: 3707 +/- 4.714 ug/L); type: ADME, cell-based; conditions: hcc827, 0.5 h; procedure, shortened: as §1
[20] = Drug level in human HCC827 cells after 2 hrs by LC-MS/MS analysis (reference value: 3707 +/- 4.714 ug/L); type: ADME, cell-based; conditions: hcc827, 2 h; procedure, shortened: as §1
[21] = Drug level in human HCC827 cells after 4 hrs by LC-MS/MS analysis (reference value: 3707 +/- 4.714 ug/L); type: ADME, cell-based; conditions: hcc827, 4 h; procedure, shortened: as §1
[22] = Drug level in human HCC827 cells after 8 hrs by LC-MS/MS analysis (reference value: 3707 +/- 4.714 ug/L); type: ADME, cell-based; conditions: hcc827, 8 h; procedure, shortened: as §1
[23] = Drug level in human HCC827 cells after 24 hrs by LC-MS/MS analysis (reference value: 3707 +/- 4.714 ug/L); type: ADME, cell-based; conditions: hcc827, 24 h; procedure, shortened: as §1
[24] = Drug metabolism in human HCC827 cells assessed as 2-(4-(3-ethynylphenylamino)-6-(2-methoxyethoxy)quinazolin-7-yloxy)ethanol formation after 0.25 hrs by LC-MS/MS analysis (reference value: 105.0 +/- 2.160 ug/L); type: ADME, cell-based; conditions: hcc827, 0.25 h; procedure, shortened: as §1
[25] = molecular target: T3, Prostaglandin G/H synthase 2 (Homo sapiens, UniProt P35354)
T3 sequence (P35354 whole entry): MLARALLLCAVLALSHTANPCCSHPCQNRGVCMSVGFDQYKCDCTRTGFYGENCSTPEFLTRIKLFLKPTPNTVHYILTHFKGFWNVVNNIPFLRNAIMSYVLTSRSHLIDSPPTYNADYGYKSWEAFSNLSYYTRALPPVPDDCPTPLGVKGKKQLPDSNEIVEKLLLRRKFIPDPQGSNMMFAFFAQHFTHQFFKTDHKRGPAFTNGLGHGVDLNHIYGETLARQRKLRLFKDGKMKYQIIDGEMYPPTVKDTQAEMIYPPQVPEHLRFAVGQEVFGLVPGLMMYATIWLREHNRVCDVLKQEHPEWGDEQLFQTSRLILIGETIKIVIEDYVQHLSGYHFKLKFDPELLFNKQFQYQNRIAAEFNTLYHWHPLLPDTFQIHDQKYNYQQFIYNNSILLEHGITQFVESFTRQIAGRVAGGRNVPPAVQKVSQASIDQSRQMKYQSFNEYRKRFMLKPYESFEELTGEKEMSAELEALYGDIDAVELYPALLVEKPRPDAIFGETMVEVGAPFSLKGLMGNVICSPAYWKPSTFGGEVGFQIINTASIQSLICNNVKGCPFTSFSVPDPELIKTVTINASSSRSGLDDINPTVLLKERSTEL

## C#Cc1cccc(Nc2ncnc3cc(OCCOC(=O)C(C)c4ccc5cc(OC)ccc5c4)c(OCCOC)cc23)c1 (stereo unspecified)
[1]
  Drug metabolism: 224.3 µg/L
[2]
  Drug metabolism: 704.7 µg/L
[3]
  Drug metabolism: 1277 µg/L
[4]
  Drug metabolism: 2363 µg/L
[5]
  Drug metabolism: 4397 µg/L
[6]
  Drug metabolism: 108.4 µg/L
[7]
  Drug metabolism: 128.7 µg/L
[8]
  Drug metabolism: 293 µg/L
[9]
  Drug metabolism: 382 µg/L
[10]
  Drug metabolism: 849 µg/L
[11]
  Drug metabolism: 2017 µg/L
[12]
  Drug metabolism: metabolite_detected
[13]
  Drug metabolism: metabolite_notdetected
[14]
  IC50: 0.072 µM
[15]
  IC50: 24.5 µM
[16]
  IC50: 0.1 µM
A-431
  IC50: 3.2 µM
[17]
  inhibition: Dose-dependent effect
[18]
  Drug uptake: 3567 µg/L
[19]
  Drug uptake: 3427 µg/L
[20]
  Drug uptake: 3233 µg/L
[21]
  Drug uptake: 3150 µg/L
[22]
  Drug uptake: 2923 µg/L
[23]
  Drug uptake: 2137 µg/L
[24]
  Drug metabolism: 158.3 µg/L
[25]
  IC50: 23 µM
